ChEMBL document CHEMBL4017544 (J Med Chem, 2017)
Calls of active or inactive are those of the source. The calls are words filed in the database; no cut-off is given here.

Key:
[1] = Volume of distribution at steady state in Sprague-Dawley rat at 10 mg/kg, iv measured up to 24 hrs by LC-MS/MS analysis; type: ADME, organism-based; settings: in vivo, read-out: Vdss
In short: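 Rats received a single 10 mg/kg i.v. dose. Blood was drawn from the suborbital vein at 0, 2, 5, 15, 30 and 60 min and at 1.5, 2, 4, 6, 8, 12 and 24 h, and plasma was analyzed by LC-MS/MS. n = 3, mean ± SD.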

[2] = target: Kelch-like ECH-associated protein 1 (Homo sapiens) (UniProt Q14145); assay: Inhibition of Keap1/Nrf2 (unknown origin) interaction transfected in HEK293 cells assessed as upregulation of HO-1 mRNA expression at 200 to 1000 nM after 48 hrs by quantitative RT-PCR analysis; type: cell-based
Chain of Kelch-like ECH-associated protein 1 (Homo sapiens) (Q14145 whole entry): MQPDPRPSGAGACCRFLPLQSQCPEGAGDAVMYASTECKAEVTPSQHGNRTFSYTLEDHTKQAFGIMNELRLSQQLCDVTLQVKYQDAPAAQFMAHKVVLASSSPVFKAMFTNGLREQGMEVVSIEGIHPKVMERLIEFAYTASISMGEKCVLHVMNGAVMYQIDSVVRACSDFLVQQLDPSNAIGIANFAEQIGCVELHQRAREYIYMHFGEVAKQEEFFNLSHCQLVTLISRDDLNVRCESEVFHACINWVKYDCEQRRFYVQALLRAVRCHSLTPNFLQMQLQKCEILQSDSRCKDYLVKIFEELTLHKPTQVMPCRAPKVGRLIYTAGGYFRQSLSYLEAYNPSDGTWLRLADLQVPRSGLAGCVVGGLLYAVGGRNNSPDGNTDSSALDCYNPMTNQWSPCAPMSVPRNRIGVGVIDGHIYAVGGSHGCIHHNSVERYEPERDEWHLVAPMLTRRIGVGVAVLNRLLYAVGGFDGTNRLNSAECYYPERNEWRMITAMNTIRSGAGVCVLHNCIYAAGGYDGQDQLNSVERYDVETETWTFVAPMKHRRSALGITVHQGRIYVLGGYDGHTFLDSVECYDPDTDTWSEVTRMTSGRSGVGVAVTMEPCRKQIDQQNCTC
In short: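 HEK293 cells (ATCC; high-glucose DMEM, 10% FBS) were treated in triplicate for 48 h. For the reporter read-out, cells were transfected with an ARE-dependent luciferase plasmid and luciferase activity was measured. For mRNA, total RNA was extracted with TRIzol and reverse transcribed, and target transcripts were quantified by qRT-PCR relative to GAPDH using the 2−ΔΔCt method. Three independent experiments, mean ± SD.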

[3] = Cmax in Sprague-Dawley rat at 10 mg/kg, iv measured up to 24 hrs by LC-MS/MS analysis; type: ADME, organism-based; set-up: dose 10 mg/kg, route intravenous; settings: in vivo
In short: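 Rats dosed intravenously at 10 mg/kg; blood drawn from suborbital vein at 0, 2, 5, 15, 30, 60 min and 1.5, 2, 4, 6, 8, 12, 24 h; plasma levels by LC-MS/MS; parameters from concentration–time profiles, mean ± SD, n = 3.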

[4] = target: T1, Inhibitor of nuclear factor kappa-B kinase subunit beta (Homo sapiens) (UniProt O14920); assay: Inhibition of IKKbeta (unknown origin) transfected in HEK293 cells assessed as TNFalpha-induced NFkappaB activation at 200 to 1000 nM administered 6 hrs after TNFalpha stimulation measured for 24 hrs by NFkappaB-driven luciferase reporter gene assay; type: cell-based
T1 sequence (whole entry): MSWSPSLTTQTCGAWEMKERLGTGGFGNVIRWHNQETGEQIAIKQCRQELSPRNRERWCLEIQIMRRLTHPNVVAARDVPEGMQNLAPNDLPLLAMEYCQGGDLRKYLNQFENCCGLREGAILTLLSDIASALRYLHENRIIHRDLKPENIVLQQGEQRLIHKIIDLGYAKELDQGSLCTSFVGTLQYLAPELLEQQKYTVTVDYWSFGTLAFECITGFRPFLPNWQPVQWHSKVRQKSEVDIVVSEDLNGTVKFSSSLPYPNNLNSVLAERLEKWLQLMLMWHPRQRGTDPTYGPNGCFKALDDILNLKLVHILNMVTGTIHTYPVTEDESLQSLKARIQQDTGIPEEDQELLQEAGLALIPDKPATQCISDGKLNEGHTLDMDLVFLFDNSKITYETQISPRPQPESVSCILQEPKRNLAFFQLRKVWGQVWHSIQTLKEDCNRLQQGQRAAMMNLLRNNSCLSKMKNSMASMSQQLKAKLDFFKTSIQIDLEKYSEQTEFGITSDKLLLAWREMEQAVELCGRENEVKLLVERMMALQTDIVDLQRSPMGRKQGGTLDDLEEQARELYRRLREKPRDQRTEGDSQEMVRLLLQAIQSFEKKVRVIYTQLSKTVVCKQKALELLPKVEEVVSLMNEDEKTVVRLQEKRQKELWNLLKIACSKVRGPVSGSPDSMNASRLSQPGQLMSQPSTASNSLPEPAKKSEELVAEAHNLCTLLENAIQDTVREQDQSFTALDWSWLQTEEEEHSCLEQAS
In short: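 HEK293 cells transfected with an NF-κB-driven luciferase reporter, stimulated with TNF-α and treated in triplicate; luciferase read with a dual-luciferase system.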

[5] = target: T1, Inhibitor of nuclear factor kappa-B kinase subunit beta (Homo sapiens); assay: Inhibition of IKKbeta (unknown origin) transfected in HEK293 cells assessed as reduction in TNFalpha-induced upregulation of iNOS mRNA expression at 200 to 1000 nM administered 6 hrs after TNFalpha stimulation measured for 24 hrs by quantitative RT-PCR analysis; type: cell-based
In short: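 HEK293 cells pretreated with TNF-α (10 ng/mL) for 6 h, then given compound at 200 or 1000 nM for 24 h, in triplicate; iNOS, COX2 and MCP-1 mRNA relative to GAPDH by quantitative RT-PCR, 2−ΔΔCt method; mean ± SD from three experiments.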

[6] = target: Kelch-like ECH-associated protein 1 (Homo sapiens) (UniProt Q14145); assay: Inhibition of Keap1/Nrf2 (unknown origin) interaction transfected in HEK293 cells assessed as increase in cytosolic NQO1 levels at 200 to 1000 nM after 48 hrs by Western blot analysis; type: cell-based
In short: (§1)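 HEK293 cells grown in high-glucose DMEM with 10% FBS were treated in triplicate at 200 or 1000 nM for 48 h. Nuclear and cytosolic Nrf2, HO-1 and cytoplasmic NQO1 were measured by western blot with specific antibodies, with TBP and β-actin among the probed proteins. The nuclear/cytosolic Nrf2 ratio was derived from these blots. Three independent experiments, mean ± SD.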

[7] = tested on: HEK293; assay: Effect on Nfr2 mRNA expression in HEK293 cells harboring Keap1 at 200 to 1000 nM after 48 hrs by quantitative RT-PCR analysis; type: functional, cell-based; settings: Homo sapiens
In short: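 HEK293 cells treated in triplicate at 200 or 1000 nM for 48 h; Nrf2 mRNA relative to GAPDH by quantitative RT-PCR using the 2−ΔΔCt method; mean ± SD from three experiments.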

[8] = target: T1, Inhibitor of nuclear factor kappa-B kinase subunit beta (Homo sapiens); assay: Inhibition of IKKbeta (unknown origin) transfected in HEK293 cells assessed as reduction in TNFalpha-induced upregulation of COX2 protein expression at 200 to 1000 nM administered 6 hrs after TNFalpha stimulation measured for 24 hrs by Western blot method; type: cell-based
In short: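 HEK293 cells pretreated with TNF-α (10 ng/mL) for 6 h, then given compound at 200 or 1000 nM for 24 h, in triplicate; nuclear and cytosolic p65, iNOS and COX2 protein by western blot; mean ± SD from three experiments.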

[9] = Drug level in Sprague-Dawley rat kidney at 30 mg/kg, ip measured at 90 mins by LC-MS/MS analysis; type: ADME, organism-based; settings: read-out: Drug uptake
In short: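 Rats given a single ip injection, 20 mg/kg (0.04 mmol) of CDDO-Me or 30 mg/kg (0.04 mmol) of the prodrug; heart, kidney and liver collected over time; parent compound and liberated CDDO-Me measured by LC-MS/MS.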

[10] = target: Kelch-like ECH-associated protein 1 (Homo sapiens) (UniProt Q14145); assay: Inhibition of Keap1/Nrf2 (unknown origin) interaction transfected in HEK293 cells assessed as increase in nuclear to cytosolic Nfr2 ratio after 48 hrs by Western blot analysis; type: cell-based; in short: as §1
[11] = tested on: Mus musculus; assay: Antidiabetic nephropathic activity in db/db mouse assessed as increase in urinary creatinine at 1 to 2 mg/kg, ip administered thrice per week for 12 consecutive weeks measured at 24 hrs post 11 week administration; type: functional, organism-based
In short: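 Male db/db mice, 8 weeks old, randomized; ip vehicle (5% Tween-80 in 0.9% saline) or drug three times weekly for 12 weeks, n = 6 per group. After 11 weeks, 24 h urine collected for volume, albumin and creatinine, with UACR calculated; blood then sampled for plasma BUN and uric acid. Mean ± SD, one-way ANOVA with Tukey test.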

Compound | Vd [1] [L/kg] | inhibition [2] | Cmax [3] [ng/mL] | inhibition [4] | inhibition [5] | inhibition [6] | Activity [7] | inhibition [8] | concentration at 1.5 h [9] [ng/g] | inhibition [10] | Activity [11]
COC(=O)[C@]12CCC(C)(C)C[C@H]1[C@H]1C(=O)C=C3[C@@]4(C)C=C(C#N)C(=O)C(C)(C)[C@@H]4CC[C@@]3(C)[C@]1(C)CC2 [BARDOXOLONE METHYL] | 29.1 | Active | 5020 | Active | Active | Active | inactive | Active | – | – | –
COC(=O)[C@@H](N)CCC(=O)Nc1ccc(COC2=C(C#N)[C@H](O)[C@]3(C)C4=CC(=O)[C@@H]5[C@@H]6CC(C)(C)CC[C@]6(C(=O)OC)CC[C@@]5(C)[C@]4(C)CC[C@H]3C2(C)C)cc1 | 35.1 | Active | 3020 | Active | Active | – | inactive | Active | 800 | Dose-dependent effect | Active
